According to PMC5352491 (ACS chemical neuroscience, 2016):
Entries after “also recorded” stand apart in the source; their conditions may differ. Read-outs that look alike come from different tables or passages of the source.

Tests used:
[1] = target: human μ opioid receptor (μ-OR) (Homo sapiens, UniProt P35372); test: cell-based; format: cell-based
[2] = target: human δ opioid receptor (δ-OR) (Homo sapiens, UniProt P41143); test: calcium mobilization assay, δ-OR agonist activity; format: cell-based; details: for δ-OR agonist activity in HTS of extract / LC-MS fractions: approximately 20.0 μg/mL, DPDPE control 100 nM; for activity at δ-OR (agonist or antagonist): up to 50.0 μM
Sequence of human δ opioid receptor (δ-OR) (P41143 whole entry): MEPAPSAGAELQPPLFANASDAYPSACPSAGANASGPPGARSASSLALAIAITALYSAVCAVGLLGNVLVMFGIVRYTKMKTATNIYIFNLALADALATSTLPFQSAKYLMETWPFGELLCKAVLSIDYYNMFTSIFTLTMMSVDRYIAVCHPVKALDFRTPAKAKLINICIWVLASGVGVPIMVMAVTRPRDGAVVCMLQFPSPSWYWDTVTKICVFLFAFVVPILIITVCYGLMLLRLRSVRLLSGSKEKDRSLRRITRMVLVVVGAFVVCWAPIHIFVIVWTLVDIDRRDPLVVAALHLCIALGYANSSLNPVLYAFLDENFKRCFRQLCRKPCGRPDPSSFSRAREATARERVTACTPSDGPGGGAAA

μ-OR [3] = test: fluorescent endocytosis assay; format: cell-based; details: 30 min; DAMGO 1 μM, others 10 μM
μ-OR [4] = test: biotin protection endocytosis assay; format: cell-based; details: 10 μM each, 30 min
δ-KO C57BL/6 mice [5] = details: mouse, in vivo, ip, 40 mg/kg
δ-KO C57BL/6 mice [6] = test: forced swim test, δ-OR knockout mice; format: in vivo; details: 40 mg/kg ip, p = 0.20 vs saline
In short: (§1)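 Male C57BL/6 mice (wild type or δ-OR knockout littermates, 8–10 weeks, 9 per group) on a 12-h reversed light/dark cycle, tested in the dark phase after 2 h room habituation. Given saline vehicle or test compound (40 mg/kg ip), then placed in a water cylinder (30 cm diameter, 22–24 cm deep, 36.0 ± 0.2 °C) for 6 min. Video recorded; seconds immobile scored.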

WT C57BL/6 mice [7] = details: mouse, in vivo, ip, 40 mg/kg
WT C57BL/6 mice [8] = details: unknown target; cited from earlier work
WT C57BL/6 mice [9] = test: forced swim test, wild type mice; format: in vivo; details: 40 mg/kg ip; for antidepressant-like activity in forced swim test: p = 0.003 vs saline, 40 mg/kg
In short: as §1

human μ-OR [10] = target: T1, human μ-OR (Homo sapiens, UniProt P35372); test: cell-based; details: HEK-293T, read-out: β-arrestin-2 Emax (%)
Target sequence in this assay (P35372 whole entry): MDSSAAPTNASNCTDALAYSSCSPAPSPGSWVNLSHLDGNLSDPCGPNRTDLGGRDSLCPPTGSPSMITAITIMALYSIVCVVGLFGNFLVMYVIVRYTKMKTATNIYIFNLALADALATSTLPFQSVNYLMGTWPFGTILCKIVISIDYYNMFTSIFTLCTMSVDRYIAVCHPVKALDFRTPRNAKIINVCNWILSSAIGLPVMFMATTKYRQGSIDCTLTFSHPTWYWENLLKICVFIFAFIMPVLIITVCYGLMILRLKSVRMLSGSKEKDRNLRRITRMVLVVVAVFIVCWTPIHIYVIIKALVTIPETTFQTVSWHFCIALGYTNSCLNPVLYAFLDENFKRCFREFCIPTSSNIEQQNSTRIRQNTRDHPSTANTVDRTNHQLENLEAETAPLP
Target sequence in this assay (P32121 whole entry partner): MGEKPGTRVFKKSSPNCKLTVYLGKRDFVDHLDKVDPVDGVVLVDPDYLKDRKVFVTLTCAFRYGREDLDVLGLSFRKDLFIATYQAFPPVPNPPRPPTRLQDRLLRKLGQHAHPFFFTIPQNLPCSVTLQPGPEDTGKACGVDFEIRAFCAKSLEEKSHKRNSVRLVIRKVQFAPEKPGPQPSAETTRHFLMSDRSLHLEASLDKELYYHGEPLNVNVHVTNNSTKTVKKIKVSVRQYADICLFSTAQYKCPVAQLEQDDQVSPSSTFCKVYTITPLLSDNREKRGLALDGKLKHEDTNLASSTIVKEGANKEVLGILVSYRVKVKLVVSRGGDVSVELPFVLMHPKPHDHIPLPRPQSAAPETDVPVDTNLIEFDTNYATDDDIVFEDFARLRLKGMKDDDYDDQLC

HEK 293T cells = test: toxicity seen in the β-arrestin-2 recruitment assay; format: cell-based; details: cells of the β-arrestin-2 dose-response
κ-OR = κ-OR (Homo sapiens, UniProt P41145); test: κ-OR agonist/antagonist screen; format: cell-based; details: up to 50.0 μM
Sequence of κ-OR (P41145 whole entry): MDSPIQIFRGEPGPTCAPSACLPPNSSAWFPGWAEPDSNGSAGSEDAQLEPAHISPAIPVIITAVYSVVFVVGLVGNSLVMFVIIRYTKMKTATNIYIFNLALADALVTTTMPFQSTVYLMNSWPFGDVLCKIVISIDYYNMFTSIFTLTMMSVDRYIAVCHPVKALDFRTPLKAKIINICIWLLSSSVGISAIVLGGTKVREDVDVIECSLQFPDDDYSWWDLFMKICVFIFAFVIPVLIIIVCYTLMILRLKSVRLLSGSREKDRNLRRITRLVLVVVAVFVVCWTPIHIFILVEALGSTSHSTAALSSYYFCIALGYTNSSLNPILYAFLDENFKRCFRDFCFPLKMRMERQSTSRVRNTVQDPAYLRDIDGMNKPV

human μ-OR [11] = target: T1, human μ-OR; test: cell-based; details: HEK-293T, read-out: Gi Emax(%)
Target sequence in this assay (P35372 whole entry): as the sequence (P35372 whole entry) above

Sequence of human μ opioid receptor (μ-OR) (P35372 whole entry): as above

For `COc1cc2ccnc3c2c(c1O)NC=C3` [9-demethyl aaptamine (11), 9-demethyl aaptamine], the “μ-OR agonist activity in HTS of extract / LC-MS fractions” value [1] was “very weak partial agonism”, the EC50 ([1]; read-out: EC50 μ-OR) was 6.03 ± 1.2 µM and the “δ-OR agonist activity in HTS of extract / LC-MS fractions” value [2] was “measurable δ-OR agonist activity”.
In the case of `O=C1c2ccccc2-[n+]2ccc3c([nH]c4cc(Br)ccc43)c21` [10 bromofascaplysin (18), 10 bromofascaplysin], the EC50 ([1]; read-out: EC50 μ-OR) is reported as 4.2 ± 3.7 µM.
With `C[C@@H](NC(=O)[C@@H](N)Cc1ccc(O)cc1)C(=O)NCC(=O)N(C)[C@@H](Cc1ccccc1)C(=O)NCCO` [DAMGO (6), DAMGO] the “μ-OR endocytosis by immunofluorescence” value (μ-OR [3]) was “also promoted endocytosis; also recorded: promoted μ-OR endocytosis”, the “μ-OR endocytosis, biotin protection assay” value (μ-OR [4]) was “promoted significant endocytosis” and the “μ-OR endocytosis, biotin protection assay” value (μ-OR [4]; listed as DAMGO) was “promoted μ-OR endocytosis”.
For `COc1cc2ccnc3c2c(c1OC)NC=C3` [aaptamine (10), aaptamine], the “effect on general locomotion” value (δ-KO C57BL/6 mice [5]) was “no effect on general locomotion”, the “effect in forced swim test” value (δ-KO C57BL/6 mice [6]; listed as Aaptamine) was “antidepressant-like activity in WT but not δ-KO mice” and the “effect in forced swim test” value (δ-KO C57BL/6 mice [6]; listed as aaptamine) was “no effect”. The “effect on general locomotion” value (WT C57BL/6 mice [7]) was “no effect on general locomotion”, the “effect on immobility time in forced swim test” value (WT C57BL/6 mice [8]) was “significant effect on the immobility time” and the EC50 [1] was 10.1 ± 1.4 µM. For the same compound, the “antidepressant-like activity in forced swim test” value (WT C57BL/6 mice [9]; listed as Aaptamine) was “showed antidepressant-like activity in WT”, the “antidepressant-like activity in forced swim test” value (WT C57BL/6 mice [9]; listed as aaptamine) was “showed antidepressant-like activity” and the “time immobile in forced swim test (average)” value (WT C57BL/6 mice [9]; saline ~30 s) was ~ 10 s. It also gave an EC50 [2] of 5.1 ± 0.2 µM.
For `COC1=Cc2ccnc3ccnc(c23)C1=O` [demethyl (oxy) –aaptamine (12), demethyl (oxy) –aaptamine], the “μ-OR agonist activity in HTS of extract / LC-MS fractions” value [1] was “very weak partial agonism”, the EC50 ([1]; read-out: EC50 μ-OR) was 4.1 ± 1.2 µM and the “δ-OR agonist activity in HTS of extract / LC-MS fractions” value [2] was “measurable δ-OR agonist activity”.
For `O=C1c2ccccc2-[n+]2ccc3c([nH]c4ccccc43)c21` [fascaplysin (17), fascaplysin], the Emax (human μ-OR [10]) was 78%, the toxic concentration (HEK 293T cells) was “higher than 50 μM” and the “activity at κ-OR (agonist or antagonist)” value (κ-OR) was “no significant agonist or antagonist activity”. For the same compound, the “μ-OR endocytosis by immunofluorescence” value (μ-OR [3]) was “promoted substantial endocytosis; also recorded: promoted μ-OR endocytosis”, the “μ-OR endocytosis, biotin protection assay” value (μ-OR [4]) was “promoted substantial endocytosis; also recorded: promoted μ-OR endocytosis” and the EC50 [1] was 6.3 ± 0.2 µM. The Emax ([1]; read-out: Emax at the μ-OR) was 100%, the Emax (human μ-OR [11]) was 111% and the “activity at δ-OR (agonist or antagonist)” value [2] was “no significant agonist or antagonist activity”.
For `CCC(=O)C(CC(C)N(C)C)(c1ccccc1)c1ccccc1` (centres unmarked) [methadone (S6), methadone], the “μ-OR endocytosis by immunofluorescence” value (μ-OR [3]) was “also promoted endocytosis; also recorded: promoted μ-OR endocytosis” and the “μ-OR endocytosis, biotin protection assay” value (μ-OR [4]) was “promoted significant endocytosis; also recorded: promoted μ-OR endocytosis”.
With `CN1CC[C@]23c4c5ccc(O)c4O[C@H]2[C@@H](O)C=C[C@H]3[C@H]1C5` [morphine (1), morphine] the “μ-OR endocytosis by immunofluorescence” value (μ-OR [3]) was “did not promote significant endocytosis” and the “μ-OR endocytosis, biotin protection assay” value (μ-OR [4]) was “induced no significant endocytosis”.
With `CNc1c2c(c3nc4ccccc4c4c3c1N=C4)NCCC2=O` [plakinidine A (19), plakinidine A] the “activity at μ-OR (agonist or antagonist)” value [1] was “not active” and the “activity at δ-OR (agonist or antagonist)” value [2] was “not active”.
For `CC(C)c1c2c(c3nc4ccccc4c4c3c1N=C4)NCCC2=O` [plakinidine B (20), plakinidine B], the “activity at μ-OR (agonist or antagonist)” value [1] was “not active” and the “activity at δ-OR (agonist or antagonist)” value [2] was “not active”.
In the case of mitragynine [mitragynine (21)], the “μ-OR endocytosis by immunofluorescence” value (μ-OR [3]) is reported as “did not promote receptor endocytosis”.
